Test results as given in ChEMBL document CHEMBL4038284, “Synthesis of novel quinoline-based 4,5-dihydro-1H-pyrazoles as potential anticancer, antifungal, antibacterial and antiprotozoal agents” (Eur J Med Chem, 2017).

How the values were obtained:
Format in all cases: functional
[1] = test system: IGROV-1; experiment: Growth inhibition of human IGROV1 cells incubated for 48 hrs by sulforhodamine B assay; conditions: IGROV-1, 48 h; for CC50: read-out: LC50 (the source's name)
In short: (§1)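 NCI 60-line screen. Cells in RPMI-1640 with 5% FBS and 2 mM L-glutamine, preincubated 24 h, then time-zero plates TCA-fixed. Compounds from DMSO stocks given at five final concentrations (100, 10, 1.0, 0.1, 0.01 µM) for 48 h at 37 °C, 5% CO2. Cells fixed with 10% TCA, SRB-stained, read at 515 nm. GI50 is the concentration giving 50% lower net protein increase versus control.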

[2] = test system: SNB-75; experiment: Growth inhibition of human SNB75 cells incubated for 48 hrs by sulforhodamine B assay; conditions: SNB-75, 48 h; for CC50: read-out: LC50 (the source's name); in short: as §1
[3] = test system: HCC 2998; experiment: Growth inhibition of human HCC2998 cells incubated for 48 hrs by sulforhodamine B assay; conditions: HCC 2998, 48 h; in short: as §1
[4] = test system: MDA-MB-435; experiment: Growth inhibition of human MDA-MB-435 cells incubated for 48 hrs by sulforhodamine B assay; conditions: MDA-MB-435, 48 h
In short: (§2)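 Five-dose NCI SRB assay at 100, 10, 1.0, 0.1 and 0.01 μM for 48 h at 37 °C, 5% CO2. Medium was RPMI-1640 with 5% FBS and 2 mM glutamine. Time-zero plates were TCA-fixed at compound addition, A515 read after SRB staining. GI50 was solved from [(Ti−Tz)/(C−Tz)]×100 = 50. Values beyond the tested range are given as > or <.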

[5] = test system: SF-295; experiment: Growth inhibition of human SF295 cells incubated for 48 hrs by sulforhodamine B assay; conditions: SF-295, 48 h; in short: as §2
[6] = test system: SW-620; experiment: Growth inhibition of human SW620 cells incubated for 48 hrs by sulforhodamine B assay; conditions: SW-620, 48 h
In short: (§3)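 NCI-60 panel cells grown in RPMI-1640 with 5% FBS and 2 mM L-glutamine, preincubated 24 h at 37 °C/5% CO2. Time-zero plates were TCA-fixed at compound addition. DMSO stocks were diluted in medium and tested at five final concentrations (100, 10, 1.0, 0.1, 0.01 µM) for 48 h. Cells were TCA-fixed, stained with SRB and read at 515 nm. GI50 = 50% lower net protein increase versus control.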

[7] = test system: A498; experiment: Growth inhibition of human A498 cells incubated for 48 hrs by sulforhodamine B assay; conditions: A498, 48 h; for CC50: read-out: LC50 (the source's name); in short: as §1
[8] = test system: 786-0; experiment: Growth inhibition of human 786-0 cells incubated for 48 hrs by sulforhodamine B assay; conditions: 786-0, 48 h
In short: (§4)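 NCI five-dose SRB assay (100, 10, 1.0, 0.1, 0.01 µM) with 48 h exposure in RPMI-1640 with 5% FBS and 2 mM L-glutamine. Cells fixed with TCA and stained with SRB, read at 515 nm. GI50 is the concentration where [(Ti−Tz)/(C−Tz)]×100 = 50.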

[9] = test system: KM12; experiment: Growth inhibition of human KM12 cells incubated for 48 hrs by sulforhodamine B assay; conditions: KM12, 48 h; in short: as §2
[10] = test system: EKVX; experiment: Growth inhibition of human EKVX cells incubated for 48 hrs by sulforhodamine B assay; in short: as §4
[11] = test system: COLO 205; experiment: Growth inhibition of human COLO205 cells incubated for 48 hrs by sulforhodamine B assay; conditions: COLO 205, 48 h; in short: as §4
[12] = test system: SK-OV-3; experiment: Growth inhibition of human SKOV3 cells incubated for 48 hrs by sulforhodamine B assay; conditions: SK-OV-3, 48 h; for CC50: read-out: LC50 (the source's name); in short: as §1
[13] = test system: BT-549; experiment: Growth inhibition of human BT549 cells incubated for 48 hrs by sulforhodamine B assay; conditions: BT-549, 48 h; in short: as §4
[14] = test system: Hs-578T; experiment: Growth inhibition of human Hs578T cells incubated for 48 hrs by sulforhodamine B assay; in short: as §2
[15] = test system: SNB-19; experiment: Growth inhibition of human SNB19 cells incubated for 48 hrs by sulforhodamine B assay; conditions: SNB-19, 48 h; in short: as §3
[16] = test system: MOLT-4; experiment: Growth inhibition of human MOLT4 cells incubated for 48 hrs by sulforhodamine B assay; conditions: MOLT-4, 48 h; for CC50: read-out: LC50 (the source's name); in short: as §1
[17] = test system: NCI-H322M; experiment: Growth inhibition of human NCI-H322M cells incubated for 48 hrs by sulforhodamine B assay; in short: as §2
[18] = test system: HCT-15; experiment: Growth inhibition of human HCT15 cells incubated for 48 hrs by sulforhodamine B assay; conditions: HCT-15, 48 h; for CC50: read-out: LC50 (the source's name); in short: as §1
[19] = test system: M14; experiment: Growth inhibition of human M14 cells incubated for 48 hrs by sulforhodamine B assay; conditions: M14, 48 h; in short: as §2
[20] = test system: SR; experiment: Growth inhibition of human SR cells incubated for 48 hrs by sulforhodamine B assay; conditions: for CC50: read-out: LC50 (the source's name); in short: as §1
[21] = test system: NCI/ADR-RES; experiment: Growth inhibition of human NCI/ADR-RES cells incubated for 48 hrs by sulforhodamine B assay; conditions: for CC50: read-out: LC50 (the source's name); in short: as §1
[22] = test system: OVCAR-8; experiment: Growth inhibition of human OVCAR8 cells incubated for 48 hrs by sulforhodamine B assay; conditions: OVCAR-8, 48 h; in short: as §2
[23] = test system: UO-31; experiment: Growth inhibition of human UO31 cells incubated for 48 hrs by sulforhodamine B assay; conditions: UO-31, 48 h; in short: as §3
[24] = test system: MDA-MB-231; experiment: Growth inhibition of human MDA-MB-231 cells incubated for 48 hrs by sulforhodamine B assay; conditions: MDA-MB-231, 48 h; in short: as §2
[25] = test system: OVCAR-3; experiment: Growth inhibition of human OVCAR3 cells incubated for 48 hrs by sulforhodamine B assay; conditions: OVCAR-3, 48 h; in short: as §2
[26] = test system: K562; experiment: Growth inhibition of human K562 cells incubated for 48 hrs by sulforhodamine B assay; conditions: K562, 48 h; for CC50: read-out: LC50 (the source's name); in short: as §1
[27] = test system: NCI-H226; experiment: Growth inhibition of human NCI-H226 cells incubated for 48 hrs by sulforhodamine B assay; conditions: NCI-H226, 48 h; for CC50: read-out: LC50 (the source's name); in short: as §1
[28] = test system: SK-MEL-5; experiment: Growth inhibition of human SK-MEL-5 cells incubated for 48 hrs by sulforhodamine B assay; conditions: SK-MEL-5, 48 h; for CC50: read-out: LC50 (the source's name); in short: as §1
[29] = test system: MDA-MB-468; experiment: Growth inhibition of human MDA-MB-468 cells incubated for 48 hrs by sulforhodamine B assay; conditions: MDA-MB-468, 48 h; in short: as §2
[30] = test system: DU-145; experiment: Growth inhibition of human DU145 cells incubated for 48 hrs by sulforhodamine B assay; conditions: DU-145, 48 h; for CC50: read-out: LC50 (the source's name); in short: as §4
[31] = test system: A549; experiment: Growth inhibition of human A549/ATCC cells incubated for 48 hrs by sulforhodamine B assay; conditions: A549, 48 h; in short: as §1
[32] = read-out: LC50 (the source's name)

Structure (SMILES): COc1ccc(C2=NN(C=O)C(c3cccc(Nc4ccnc5cc(Cl)ccc45)c3)C2)cc1 (stereo not drawn)
- GI50 [1]: 3710 nM
- CC50 [1]: > 100000 nM
- GI50 [2]: 2560 nM
- CC50 [2]: > 100000 nM
- GI50 [3]: 11700 nM
- CC50 [3, 32]: > 100000 nM
- GI50 [4]: 370 nM
- CC50 [4, 32]: > 100000 nM
- GI50 [5]: 1240 nM
- CC50 [5, 32]: > 100000 nM
- GI50 [6]: 1730 nM
- CC50 [6, 32]: > 100000 nM
- GI50 [7]: 1350 nM
- CC50 [7]: > 100000 nM
- GI50 [8]: 3430 nM
- LC50 [8]: 79800 nM
- GI50 [9]: 2180 nM
- CC50 [9, 32]: > 100000 nM
- GI50 [10]: 2810 nM
- LC50 [10]: > 100000 nM
- GI50 [11]: 2400 nM
- CC50 [11, 32]: 60600 nM
- GI50 [12]: 3330 nM
- CC50 [12]: > 100000 nM
- GI50 [13]: 1930 nM
- CC50 [13, 32]: > 100000 nM
- GI50 [14]: 3920 nM
- CC50 [14, 32]: > 100000 nM
- GI50 [15]: 5110 nM
- CC50 [15, 32]: > 100000 nM
- GI50 [16]: 2370 nM
- CC50 [16]: > 100000 nM
- GI50 [17]: 6510 nM
- CC50 [17, 32]: > 100000 nM
- GI50 [18]: 2130 nM
- CC50 [18]: > 100000 nM
- GI50 [19]: 2340 nM
- CC50 [19, 32]: 67500 nM
- GI50 [20]: 580 nM
- CC50 [20]: > 100000 nM
- GI50 [21]: 1660 nM
- CC50 [21]: > 100000 nM
- GI50 [22]: 3290 nM
- LC50 (concentration causing 50% net cell kill) [22]: > 100000 nM
- GI50 [23]: 3250 nM
- CC50 [23, 32]: > 100000 nM
- GI50 [24]: 4000 nM
- CC50 [24, 32]: > 100000 nM
- GI50 [25]: 1970 nM
- CC50 [25, 32]: 63700 nM
- GI50 [26]: 510 nM
- CC50 [26]: > 100000 nM
- GI50 [27]: 3130 nM
- CC50 [27]: > 100000 nM
- GI50 [28]: 920 nM
- CC50 [28]: 17400 nM
- GI50 [29]: 420 nM
- CC50 [29, 32]: 63800 nM
- GI50 [30]: 3620 nM
- CC50 [30]: > 100000 nM
- GI50 [31]: 4630 nM
- LC50 (concentration giving 50% net cell kill) [31]: > 100000 nM

Structure (SMILES): COc1cccc2c1C(=O)c1c(O)c3c(c(O)c1C2=O)C[C@@](O)(C(=O)CO)C[C@@H]3O[C@H]1C[C@H](N)[C@H](O)[C@H](C)O1 [DOXORUBICIN]
- GI50 [1]: 170 nM
- CC50 [1]: 100000 nM
- GI50 [2]: 70 nM
- CC50 [2]: 3300 nM
- GI50 [3]: 260 nM
- GI50 [4]: 250 nM
- GI50 [5]: 100 nM
- GI50 [6]: 90 nM
- GI50 [7]: 100 nM
- CC50 [7]: 1900 nM
- GI50 [8]: 130 nM
- GI50 [9]: 270 nM
- GI50 [10]: 410 nM
- GI50 [11]: 180 nM
- GI50 [12]: 220 nM
- CC50 [12]: 100000 nM
- GI50 [13]: 230 nM
- GI50 [14]: 330 nM
- GI50 [15]: 40 nM
- GI50 [16]: 30 nM
- CC50 [16]: 100000 nM
- GI50 [17]: 540 nM
- CC50 [18]: 100000 nM
- GI50 [19]: 180 nM
- GI50 [20]: 30 nM
- CC50 [20]: 100000 nM
- CC50 [21]: 100000 nM
- GI50 [22]: 100 nM
- GI50 [23]: 490 nM
- GI50 [24]: 510 nM
- GI50 [25]: 390 nM
- GI50 [26]: 190 nM
- CC50 [26]: 100000 nM
- GI50 [27]: 50 nM
- CC50 [27]: 6400 nM
- GI50 [28]: 80 nM
- CC50 [28]: 490 nM
- GI50 [29]: 50 nM
- GI50 [30]: 110 nM
- CC50 [30]: 100000 nM
- GI50 [31]: 60 nM
